Source: ChEMBL document CHEMBL1145155, “Synthesis and identification of [1,3,5]triazine-pyridine biheteroaryl as a novel series of potent cyclin-dependent kinase inhibitors” (J Med Chem, 2005)

Tests used:
[1] = target: Vascular endothelial growth factor receptor 2 (Homo sapiens, UniProt P35968); assay: Inhibition of vascular endothelial growth factor receptor 2
[2] = target: T1, Cyclin-dependent kinase 1 (Homo sapiens, UniProt P06493); assay: Inhibition of cyclin dependent kinase (CDK1)
How it was run: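 Radiometric FlashPlate assay: biotinylated peptide substrate at 0.025 μM with 33P-γ-ATP plus 10 μM ATP in 50 mM Tris-HCl pH 8, 10 mM MgCl2, 0.1 mM Na3VO4, 1 mM DTT. Incubated 1 h at 30 °C, stopped by PBS/100 mM EDTA wash, then scintillation counted. Inhibition is relative to untreated controls; IC50 from linear regression of percent inhibition. Conditions varied slightly per kinase.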

[3] = Inhibition of [Ca(2+)]/Calmodulin dependent kinase
CDK6/cyclin D3 = CDK6/cyclin D3 (Homo sapiens, UniProt Q00534); assay: Inhibition of CDK6/cyclin D3; assay type: protein-complex assay
How it was run: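 Run in an external kinase panel. Kinase phosphorylation of the appropriate peptide/protein substrate was measured with 100 μM ATP, under conditions linear with time. IC50 is the average of two separate determinations.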

[4] = target: Cyclin-dependent kinase 7/ cyclin H (Homo sapiens, UniProt P50613); assay: Inhibition of CDK7/cyclin H; assay type: protein-complex assay
How it was run: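 Run by Upstate Biotech as a contract panel: kinase phosphorylation of an appropriate peptide/protein substrate with 100 μM ATP, under conditions linear with time. IC50 is the average of two separate determinations.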

[5] = target: Mitogen-activated protein kinase 1 (Homo sapiens, UniProt P28482); assay: Inhibition of ERK 2
[6] = target: Cyclin-dependent kinase 2/cyclin A (Homo sapiens, UniProt P24941); assay: Inhibitory concentration of compound against CDK2/cyclin A; assay type: protein-complex assay
Casein kinase II = Casein kinase II (Homo sapiens, UniProt P19784+P67870+P68400); assay: Inhibition of Casein kinase II; assay type: protein-complex assay
[7] = Inhibition of Glycogen synthase kinase-3 beta
U-937 = assay: Inhibitory concentration of compound against growth of U-937 cells; details: Homo sapiens
HeLa = assay: Inhibitory concentration of compound against growth of HeLa cells; details: Homo sapiens
A-375 = assay: Inhibitory concentration of compound against growth of A-375 cells; details: Homo sapiens
HCT-116 = assay: Inhibitory concentration of compound against growth of HCT116 cells; details: Homo sapiens
[8] = Inhibitory concentration of compound against growth of MES SA cells (low p glycoprotein); details: Homo sapiens
[9] = target: Cyclin-dependent kinase 5/CDK5 activator 1 (Homo sapiens, UniProt Q00535)
[10] = target: Cyclin-dependent kinase 4/cyclin D1 (Homo sapiens, UniProt P11802); assay: Inhibition of CDK4/cyclin D1; assay type: protein-complex assay
How it was run: (§1)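 Incubated 1 h at 30 °C on a streptavidin-coated plate, stopped by washing with PBS containing 100 mM EDTA, then scintillation counted. Conditions varied slightly by kinase. IC50 was derived by linear regression of % inhibition versus untreated controls.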

[11] = Inhibitory concentration of compound against growth of MES SA/Dx 5 cells (high p glycoprotein); details: Homo sapiens, MES-SA/Dx5
[12] = Inhibition of Protein kinase C gamma
[13] = target: RAC-beta serine/threonine-protein kinase (Homo sapiens, UniProt P31751); assay: Inhibition of PKB beta
[14] = target: Cyclin-dependent kinase 1/cyclin B (Homo sapiens, UniProt P06493); assay: Inhibition of Cyclin-dependent kinase 1-cyclin B; assay type: protein-complex assay
[15] = target: Fibroblast growth factor receptor 2 (Homo sapiens, UniProt P21802); assay: Inhibition of Fibroblast growth factor receptor 2
[16] = target: T1, Cyclin-dependent kinase 1; assay: Inhibition of cyclin dependent kinase CDK1; how it was run: as §1

`OCCCNc1cncc(-c2ncnc(Nc3cccc(Cl)c3)n2)n1` gave an IC50 [1] of over 10000 nM.

With `OCCCNc1cncc(-c2ncnc(Nc3ccc(N4CCOCC4)cc3)n2)c1` the IC50 [1] was 5030 nM.

Compound `Nc1nc(Nc2cccc(Cl)c2)nc(-c2ccnc(NCCCO)c2)n1` has an IC50 [2] of 1110 nM and an IC50 [1] of 1070 nM.

Compound `OCCCNc1cncc(-c2ncnc(Nc3cccc(Cl)c3)n2)c1` has an IC50 [2] of 60 nM and an IC50 [1] of 2010 nM.

Work on `OCCCNc1cncc(-c2ncnc(Nc3ccc4c(c3)OCCO4)n2)c1` yielded an IC50 [2] of 344 nM and an IC50 [1] of 4140 nM.

For `OCCCNc1cc(-c2ncnc(Nc3cccc(Cl)c3)n2)ccn1`, the IC50 [3] was over 10000 nM, the IC50 (CDK6/cyclin D3) was 356 nM and the IC50 [4] was 126 nM. For the same compound, the IC50 [5] was over 10000 nM, the IC50 [6] was 7 nM and the IC50 (Casein kinase II) was over 10000 nM. The IC50 [7] was 20 nM, the IC50 (U-937) was 31 nM and the IC50 (HeLa) was 33 nM. For the same compound, the IC50 (A-375) was 28 nM, the IC50 (HCT-116) was 23 nM and the IC50 [8] was 228 nM. The IC50 [9] was 3 nM, the IC50 [10] was 308 nM and the IC50 [11] was 235 nM. For the same compound, the IC50 [12] was over 10000 nM, the IC50 [13] was over 10000 nM and the IC50 [14] was 21 nM. The IC50 [15] was over 10000 nM and the IC50 [16] was 21 nM.
